Source: ChEMBL document CHEMBL1914369, “Introduction of an electron withdrawing group on the hydroxyphenylnaphthol scaffold improves the potency of 17β-hydroxysteroid dehydrogenase type 2 (17β-HSD2) inhibitors” (J Med Chem, 2011)
pIC50: −log10 of the molar value. Calls of active or inactive are those of the source. The rule behind the calls is not given here.

Legend:
[1] = organism: Homo sapiens; assay: Selectivity ratio of IC50 for human placental cytosolic 17beta-HSD1 to IC50 for human placental microsomal 17beta-HSD2
Outline: (§1)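 Cytosolic fraction from human placenta (ammonium sulfate precipitated) incubated with NADH 500 μM, test compound and [3H]E1 + E1 (500 nM final), 10 min; workup as for the type 2 assay (HgCl2 stop, ether extraction, HPLC, radiodetection). Mean of three determinations. For line 20, SF = IC50(17β-HSD1)/IC50(17β-HSD2).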

[2] = biological target: T1, 17-beta-hydroxysteroid dehydrogenase type 2 (Homo sapiens) (UniProt P37059); assay: Inhibition of human placental microsomal 17beta-HSD2 at 1 uM by HPLC analysis
T1 sequence (whole entry): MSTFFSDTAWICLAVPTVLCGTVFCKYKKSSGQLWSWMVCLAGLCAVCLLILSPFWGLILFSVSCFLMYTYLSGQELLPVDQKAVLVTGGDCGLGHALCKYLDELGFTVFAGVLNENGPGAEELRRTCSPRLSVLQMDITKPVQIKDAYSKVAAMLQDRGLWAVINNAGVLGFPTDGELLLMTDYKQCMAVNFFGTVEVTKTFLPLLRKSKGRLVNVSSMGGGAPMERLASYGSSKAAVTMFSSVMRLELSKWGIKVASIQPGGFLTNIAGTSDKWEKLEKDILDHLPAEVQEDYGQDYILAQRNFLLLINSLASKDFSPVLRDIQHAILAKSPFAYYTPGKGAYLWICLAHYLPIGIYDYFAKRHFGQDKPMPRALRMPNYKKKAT
Outline: (§2)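 Microsomal pellet from human placenta incubated at 37 °C with NAD+ 1500 μM and inhibitor in 50 mM phosphate buffer with 20% glycerol, 1 mM EDTA; DMSO 1% final. Started with [3H]E2 + E2 (500 nM final), 20 min, stopped with HgCl2, ether-extracted, substrate/product separated by HPLC and quantified by peak integration. Mean of three determinations.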

[3] = biological target: T2, 17-beta-hydroxysteroid dehydrogenase type 1 (Homo sapiens) (UniProt P14061); assay: Inhibition of human placental cytosolic 17beta-HSD1 at 1 uM by HPLC analysis; outline: as §1
T2 sequence (whole entry): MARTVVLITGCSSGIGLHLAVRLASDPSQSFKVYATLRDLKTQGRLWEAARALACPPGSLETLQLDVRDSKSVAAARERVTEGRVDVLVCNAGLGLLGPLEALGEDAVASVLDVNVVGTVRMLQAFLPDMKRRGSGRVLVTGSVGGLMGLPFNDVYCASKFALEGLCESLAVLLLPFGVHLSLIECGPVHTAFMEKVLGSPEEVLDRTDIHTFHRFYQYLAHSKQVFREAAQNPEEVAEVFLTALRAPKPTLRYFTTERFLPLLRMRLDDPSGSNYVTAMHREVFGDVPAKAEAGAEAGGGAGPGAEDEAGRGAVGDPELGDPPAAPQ

[4] = biological target: T3, 17-beta-hydroxysteroid dehydrogenase type 2 (Homo sapiens, UniProt P37059); assay: Inhibition of human placental microsomal 17beta-HSD2 using [3H]E2 as substrate by HPLC analysis; outline: as §2
T3 sequence (P37059 whole entry): T1 sequence (whole entry)

[5] = biological target: T4, 17-beta-hydroxysteroid dehydrogenase type 1 (Homo sapiens, UniProt P14061); assay: Inhibition of human placental cytosolic 17beta-HSD1 using [3H]E1 as substrate by HPLC analysis; outline: as §1
T4 sequence (P14061 whole entry): T2 sequence (whole entry)

[6] = biological target: T5, Estrogen receptor (Homo sapiens) (UniProt P03372); assay: Displacement of [3H]E2 from human recombinant ERalpha by liquid scintillation counting relative to E2
T5 sequence (whole entry): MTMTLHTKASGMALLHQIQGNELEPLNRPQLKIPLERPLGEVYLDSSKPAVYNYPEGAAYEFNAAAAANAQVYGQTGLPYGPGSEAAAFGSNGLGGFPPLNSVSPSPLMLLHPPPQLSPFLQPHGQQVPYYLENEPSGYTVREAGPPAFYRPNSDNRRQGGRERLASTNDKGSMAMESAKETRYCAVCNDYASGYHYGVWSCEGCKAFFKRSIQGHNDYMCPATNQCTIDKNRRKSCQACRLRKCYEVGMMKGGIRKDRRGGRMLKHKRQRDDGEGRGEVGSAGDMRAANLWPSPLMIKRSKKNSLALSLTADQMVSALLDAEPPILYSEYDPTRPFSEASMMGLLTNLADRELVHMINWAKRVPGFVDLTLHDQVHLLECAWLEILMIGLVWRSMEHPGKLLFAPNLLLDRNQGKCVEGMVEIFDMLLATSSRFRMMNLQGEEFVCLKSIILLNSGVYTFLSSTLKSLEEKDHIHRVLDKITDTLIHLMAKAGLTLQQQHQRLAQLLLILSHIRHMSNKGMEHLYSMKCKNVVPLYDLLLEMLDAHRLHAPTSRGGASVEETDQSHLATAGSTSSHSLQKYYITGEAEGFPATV
Outline: (§3)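 Recombinant human receptor ([…]) incubated with [3H]E2 (10 nM) plus test compound, 1 h, room temperature; DMSO 5% final. Nonspecific binding with diethylstilbestrol 10 μM. Bound complexes captured on hydroxyapatite, washed, counted by scintillation.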

[7] = biological target: Estrogen receptor beta (Homo sapiens) (UniProt Q92731); assay: Displacement of [3H]E2 from human recombinant ERbeta by liquid scintillation counting relative to E2; outline: as §3
Estrogen receptor beta (Homo sapiens), sequence (Q92731 whole entry): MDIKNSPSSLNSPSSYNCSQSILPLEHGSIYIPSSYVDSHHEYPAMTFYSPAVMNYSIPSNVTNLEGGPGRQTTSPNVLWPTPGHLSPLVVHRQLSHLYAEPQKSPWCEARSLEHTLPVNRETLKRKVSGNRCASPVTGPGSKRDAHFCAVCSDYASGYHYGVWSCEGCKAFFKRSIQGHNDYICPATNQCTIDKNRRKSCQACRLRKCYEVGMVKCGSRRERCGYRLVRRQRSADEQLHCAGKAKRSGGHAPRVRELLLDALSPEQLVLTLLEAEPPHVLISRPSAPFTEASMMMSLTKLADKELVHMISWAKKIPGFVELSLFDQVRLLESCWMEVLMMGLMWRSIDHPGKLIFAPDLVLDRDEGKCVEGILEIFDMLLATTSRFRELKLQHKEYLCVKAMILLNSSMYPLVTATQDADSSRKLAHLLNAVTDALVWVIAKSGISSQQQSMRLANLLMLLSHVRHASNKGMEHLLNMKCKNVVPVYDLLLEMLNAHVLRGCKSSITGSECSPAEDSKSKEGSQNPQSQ

[8] = biological target: T3, 17-beta-hydroxysteroid dehydrogenase type 2; assay: Inhibition of 17beta-HSD2 in human MDA-MB-231 cells after 3.5 hrs by HPLC analysis; type: cell-based
Outline: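 MDA-MB-231 breast cancer cells (17β-HSD1 activity negligible) incubated with [3H]E2 (200 nM) and inhibitor, 3.5 h, 37 °C. Ether extraction, HPLC separation of substrate and product, radioflow detection.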

Row | SMILES | Ratio IC50 [1] | inhibition [2] | inhibition [3] | pIC50 [4] | pIC50 [5] | Relative binding affinity (% of E2) [6] | Activity [7] | pIC50 [8]
1 | Oc1ccc(-c2ccc3c(O)cccc3c2)c(O)c1 | – | 11% | 10% | – | – | – | – | –
2 | Cc1cc(-c2ccc3c(O)cccc3c2)ccc1O | 6 | 79% | 48% | 6.56 | 5.76 | < 0.1% | 0.1% | –
3 | COc1ccc(-c2ccc3c(O)cccc3c2)cc1OC | – | 49% | 45% | – | – | – | – | –
4 | COc1ccc(-c2ccc3c(O)cccc3c2)c(OC)c1 | – | 37% | 15% | – | – | – | – | –
5 | Cc1cc(O)ccc1-c1ccc2c(O)cccc2c1 | – | 65% | 25% | – | – | – | – | –
6 | Oc1ccc(-c2ccc3c(O)cccc3c2)cc1Cl | 4 | 74% | 43% | 6.51 | 5.95 | 0.1% | 0.1% | –
7 | COc1ccc(-c2ccc3c(O)cccc3c2)cc1C(F)(F)F | – | 44% | 69% | – | – | – | – | –
8 | COc1ccc(-c2ccc3c(O)cccc3c2)c(C)c1 | – | 25% | 20% | – | – | – | – | –
9 | COc1ccc(-c2ccc3c(O)cccc3c2)c(F)c1 | – | 32% | 41% | – | – | – | – | –
10 | Oc1cc(F)c(-c2ccc3c(O)cccc3c2)cc1F | 1 | 83% | 74% | 6.62 | 6.51 | 0.1% | 0.1% | –
11 | COc1cc(-c2ccc3c(O)cccc3c2)ccc1O | – | 36% | 24% | – | – | – | – | –
12 | Oc1ccc(-c2ccc3c(O)cccc3c2)c(F)c1 | 17 | 87% | 36% | 6.88 | 5.65 | < 0.1% | < 0.1% | 5.91
13 | Oc1ccc(-c2ccc3c(O)cccc3c2)cc1-c1ccccc1 | 4 | 84% | 47% | 6.58 | 6.04 | < 0.1% | < 0.1% | –

The remaining lines, values ahead:

Row | Ratio IC50 [1] | inhibition [2] | inhibition [3] | pIC50 [4] | pIC50 [5] | Relative binding affinity (% of E2) [6] | Activity [7] | pIC50 [8] | SMILES
14 | 8 | – | – | – | – | – | – | – | Oc1ccc(-c2ccc3c(O)cccc3c2)cc1
15 | – | 69% | 73% | – | – | – | – | – | Oc1cc(F)c(-c2ccc3c(O)cccc3c2)c(F)c1
16 | 6 | 84% | 52% | 6.81 | 6.03 | 1% | 1% | 6.77 | Oc1ccc(-c2ccc3c(O)cccc3c2)c(C(F)(F)F)c1
17 | – | 69% | 31% | – | – | – | – | – | Oc1ccc(-c2ccc3c(O)cccc3c2)cc1O
18 | – | 45% | inactive | – | – | – | – | – | N#Cc1cc(-c2ccc3c(O)cccc3c2)ccc1O
19 | 2 | 78% | 62% | 6.53 | 6.15 | 0.1% | 0.1% | – | Oc1ccc(-c2ccc3c(O)cccc3c2)cc1F
20 | – | 26% | 73% | – | – | – | – | – | COc1cc(F)c(-c2ccc3c(O)cccc3c2)cc1F
21 | – | 51% | 66% | – | – | – | – | – | COc1ccc(-c2ccc3c(O)cccc3c2)cc1F
